In ChEMBL document CHEMBL2029221, “Acylprolinamides: a new class of peptide deformylase inhibitors with in vivo antibacterial activity” (Bioorg Med Chem Lett, 2012):
≈ marks a conversion by molar mass, not a printed value.

Legend:
[1] = Inhibition of Haemophilus influenzae PDF assessed as formate release from fMAS peptide substrate after 20 mins by formate dehydrogenase coupled assay
Summary of the method: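 Coupled assay in which formate released from the fMAS peptide is oxidized by formate dehydrogenase, reducing NAD to NADH, read as the rise in absorbance at 340. Reactions were started by adding PDF and velocities measured for 20 min at 25 °C. Values are the mean of at least 2 runs.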

[2] = system: Haemophilus influenzae; experiment: Antibacterial activity against Haemophilus influenzae Q1 by broth microdilution method; type: functional
Summary of the method: (§1)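 Broth microdilution following NCCLS document M7-A4. Serial two-fold dilutions from 0.06 to 64 mcg/ml were tested. The MIC was the lowest concentration preventing visible growth, with the endpoint read with the aid of a mirror reader.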

[3] = system: Enterococcus faecalis; experiment: Antibacterial activity against Enterococcus faecalis 7 by broth microdilution method; type: functional; summary of the method: as §1
[4] = Metabolic stability of the compound in rat blood assessed as compound remaining at 2000 ng/mL after 2 hrs; type: ADME, tissue-based; details: read-out: Stability
[5] = system: Staphylococcus aureus; experiment: Antibacterial activity against Staphylococcus aureus Oxford by broth microdilution method; type: functional; summary of the method: as §1
[6] = system: Streptococcus pneumoniae; experiment: Antibacterial activity against Streptococcus pneumoniae 1629 by broth microdilution method; type: functional; summary of the method: as §1
[7] = system: Moraxella catarrhalis; experiment: Antibacterial activity against Moraxella catarrhalis 1502 by broth microdilution method; type: functional; summary of the method: as §1
[8] = Metabolic stability of the compound in human blood assessed as compound remaining at 2000 ng/mL after 2 hrs; type: ADME, tissue-based; details: read-out: Stability
Summary of the method: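 Samples (n = 3) were spiked into fresh human blood at 2000 ng/mL, incubated at 37 °C for 120 min, and reported as % recovered at 2 h.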

[9] = target: T1, Peptide deformylase (Staphylococcus aureus, UniProt P68826); experiment: Inhibition of Staphylococcus aureus PDF assessed as formate release from fMAS peptide substrate after 20 mins by formate dehydrogenase coupled assay
T1 sequence (P68826 whole entry): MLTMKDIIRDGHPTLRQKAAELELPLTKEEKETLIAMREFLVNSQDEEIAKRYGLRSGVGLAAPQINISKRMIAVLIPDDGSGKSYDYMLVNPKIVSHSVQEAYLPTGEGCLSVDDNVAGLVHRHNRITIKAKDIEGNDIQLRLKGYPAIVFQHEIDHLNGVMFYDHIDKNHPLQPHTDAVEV

[10] = target: T2, Peptide deformylase (Streptococcus pneumoniae serotype 4 (strain ATCC BAA-334 / TIGR4), UniProt Q9F2F0); experiment: Inhibition of Streptococcus pneumoniae PDF assessed as formate release from fMAS peptide substrate after 20 mins by formate dehydrogenase coupled assay
T2 sequence (Q9F2F0 whole entry): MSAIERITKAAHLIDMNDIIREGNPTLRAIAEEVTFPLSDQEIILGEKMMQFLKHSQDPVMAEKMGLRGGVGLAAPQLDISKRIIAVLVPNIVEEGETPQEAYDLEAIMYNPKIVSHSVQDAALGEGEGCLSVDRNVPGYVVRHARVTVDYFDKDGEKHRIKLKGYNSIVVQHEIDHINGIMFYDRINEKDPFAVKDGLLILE

O=CN(O)C[C@@H](CC1CCCC1)C(=O)N1CCC[C@H]1C(=O)NC(=O)c1ccccc1
IC50 [1]: 3.8 nM | MIC [2]: 0.5 µg/mL (≈ 1.2 µM) | MIC [3]: 1 µg/mL (≈ 2.41 µM) | remaining at 2 h, 2000 ng/mL [4]: 27.2% | MIC [5]: 1 µg/mL (≈ 2.41 µM) | MIC [6]: 0.25 µg/mL (≈ 0.602 µM) | MIC [7]: ≤ 0.06 µg/mL

O=CN(O)C[C@@H](CC1CCCC1)C(=O)N1CCC[C@H]1C(=O)NC(=O)OC1CCCC1
IC50 [1]: 3.1 nM | MIC [2]: 1 µg/mL (≈ 2.36 µM) | remaining at 2 h, 2000 ng/mL [8]: 57.5% | IC50 [9]: 1.4 nM | MIC [3]: 1 µg/mL (≈ 2.36 µM) | remaining at 2 h, 2000 ng/mL [4]: 0% | MIC [5]: 0.5 µg/mL (≈ 1.18 µM) | MIC [6]: 0.125 µg/mL (≈ 0.295 µM) | IC50 [10]: 0.26 nM | MIC [7]: ≤ 0.06 µg/mL

O=CN(O)C[C@@H](CC1CCCC1)C(=O)N1CCC[C@H]1C(=O)NC(=O)OC1CCC1
IC50 [1]: 5.8 nM | MIC [2]: 0.5 µg/mL (≈ 1.22 µM) | remaining at 2 h, 2000 ng/mL [8]: 31.7% | IC50 [9]: 2.4 nM | MIC [3]: 1 µg/mL (≈ 2.44 µM) | remaining at 2 h, 2000 ng/mL [4]: 0% | MIC [5]: 0.5 µg/mL (≈ 1.22 µM) | MIC [6]: 0.25 µg/mL (≈ 0.611 µM) | IC50 [10]: 0.51 nM | MIC [7]: ≤ 0.06 µg/mL

CC(C)(C)C(=O)NC(=O)[C@@H]1CCCN1C(=O)[C@H](CC1CCCC1)CN(O)C=O
IC50 [1]: 18 nM | MIC [2]: 2 µg/mL (≈ 5.06 µM) | remaining at 2 h, 2000 ng/mL [8]: 80.6% | IC50 [9]: 10 nM | MIC [3]: 4 µg/mL (≈ 10.1 µM) | remaining at 2 h, 2000 ng/mL [4]: 29% | MIC [5]: 2 µg/mL (≈ 5.06 µM) | MIC [6]: 2 µg/mL (≈ 5.06 µM) | IC50 [10]: 1.3 nM | MIC [7]: ≤ 0.06 µg/mL

CC(C)(C)OC(=O)NC(=O)[C@@H]1CCCN1C(=O)[C@H](CC1CCCC1)CN(O)C=O
IC50 [1]: 3.2 nM | MIC [2]: 0.25 µg/mL (≈ 0.608 µM) | remaining at 2 h, 2000 ng/mL [8]: 52% | IC50 [9]: 3.4 nM | MIC [3]: 1 µg/mL (≈ 2.43 µM) | remaining at 2 h, 2000 ng/mL [4]: 27.6% | MIC [5]: 1 µg/mL (≈ 2.43 µM) | MIC [6]: 0.25 µg/mL (≈ 0.608 µM) | IC50 [10]: 0.52 nM | MIC [7]: ≤ 0.06 µg/mL

O=CN(O)C[C@@H](CC1CCCC1)C(=O)N1CCC[C@H]1C(=O)NC(=O)NC1CCCC1
IC50 [1]: 2 nM | MIC [2]: 2 µg/mL (≈ 4.73 µM) | remaining at 2 h, 2000 ng/mL [8]: 103% | IC50 [9]: 0.52 nM | MIC [3]: 1 µg/mL (≈ 2.37 µM) | MIC [5]: 0.5 µg/mL (≈ 1.18 µM) | MIC [6]: 0.125 µg/mL (≈ 0.296 µM) | IC50 [10]: 0.1 nM | MIC [7]: ≤ 0.06 µg/mL

CC(C)NC(=O)NC(=O)[C@@H]1CCCN1C(=O)[C@H](CC1CCCC1)CN(O)C=O
IC50 [1]: 3 nM | MIC [2]: 2 µg/mL (≈ 5.04 µM) | remaining at 2 h, 2000 ng/mL [8]: 99.7% | IC50 [9]: 1.6 nM | MIC [3]: 4 µg/mL (≈ 10.1 µM) | MIC [5]: 1 µg/mL (≈ 2.52 µM) | MIC [6]: 1 µg/mL (≈ 2.52 µM) | IC50 [10]: 0.31 nM | MIC [7]: ≤ 0.06 µg/mL

O=CN(O)C[C@@H](CC1CCCC1)C(=O)N1CCC[C@H]1C(=O)NC(=O)OC1CCCCC1
IC50 [1]: 2.3 nM | MIC [2]: 1 µg/mL (≈ 2.29 µM) | remaining at 2 h, 2000 ng/mL [8]: 45.8% | IC50 [9]: 1.5 nM | MIC [3]: 0.5 µg/mL (≈ 1.14 µM) | remaining at 2 h, 2000 ng/mL [4]: 0.4% | MIC [5]: 0.25 µg/mL (≈ 0.571 µM) | MIC [6]: 0.125 µg/mL (≈ 0.286 µM) | IC50 [10]: 0.3 nM | MIC [7]: ≤ 0.06 µg/mL

O=CN(O)C[C@@H](CC1CCCC1)C(=O)N1CCC[C@H]1C(=O)NC(=O)NCCc1ccccc1
IC50 [1]: 3.6 nM | MIC [2]: 4 µg/mL (≈ 8.72 µM) | remaining at 2 h, 2000 ng/mL [8]: 92.2% | IC50 [9]: 0.86 nM | MIC [3]: 0.5 µg/mL (≈ 1.09 µM) | MIC [5]: ≤ 0.06 µg/mL | MIC [6]: ≤ 0.06 µg/mL | IC50 [10]: 0.12 nM | MIC [7]: ≤ 0.06 µg/mL

O=CN(O)C[C@@H](CC1CCCC1)C(=O)N1CCC[C@H]1C(=O)NC(=O)OC1CCOCC1
IC50 [1]: 3.1 nM | MIC [2]: 0.5 µg/mL (≈ 1.14 µM) | remaining at 2 h, 2000 ng/mL [8]: 23% | IC50 [9]: 4.4 nM | MIC [3]: 2 µg/mL (≈ 4.55 µM) | remaining at 2 h, 2000 ng/mL [4]: 9.5% | MIC [5]: 1 µg/mL (≈ 2.28 µM) | MIC [6]: 0.25 µg/mL (≈ 0.569 µM) | IC50 [10]: 0.66 nM | MIC [7]: ≤ 0.06 µg/mL

C=CCNC(=O)NC(=O)[C@@H]1CCCN1C(=O)[C@H](CC1CCCC1)CN(O)C=O
IC50 [1]: 20 nM | MIC [2]: 1 µg/mL (≈ 2.54 µM) | IC50 [9]: 10 nM | MIC [3]: 2 µg/mL (≈ 5.07 µM) | MIC [5]: 0.5 µg/mL (≈ 1.27 µM) | MIC [6]: 1 µg/mL (≈ 2.54 µM) | IC50 [10]: 2.1 nM | MIC [7]: ≤ 0.06 µg/mL

CC(C)CC(=O)NC(=O)[C@@H]1CCCN1C(=O)[C@H](CC1CCCC1)CN(O)C=O
IC50 [1]: 7 nM | MIC [2]: 0.5 µg/mL (≈ 1.26 µM) | IC50 [9]: 4 nM | MIC [3]: 2 µg/mL (≈ 5.06 µM) | MIC [5]: 1 µg/mL (≈ 2.53 µM) | MIC [6]: 1 µg/mL (≈ 2.53 µM) | IC50 [10]: 0.8 nM | MIC [7]: ≤ 0.06 µg/mL

NCCNC(=O)NC(=O)[C@@H]1CCCN1C(=O)[C@H](CC1CCCC1)CN(O)C=O
IC50 [1]: 7 nM | MIC [2]: > 64 µg/mL | IC50 [9]: 2.3 nM | MIC [3]: > 64 µg/mL | MIC [5]: 16 µg/mL (≈ 40.3 µM) | MIC [6]: 16 µg/mL (≈ 40.3 µM) | IC50 [10]: 0.38 nM | MIC [7]: 2 µg/mL (≈ 5.03 µM)

O=CN(O)C[C@@H](CC1CCCC1)C(=O)N1CCC[C@H]1C(=O)NC(=O)NCCO
IC50 [1]: 8.8 nM | MIC [2]: 0.5 µg/mL (≈ 1.25 µM) | IC50 [9]: 3.8 nM | MIC [3]: 32 µg/mL (≈ 80.3 µM) | MIC [5]: 4 µg/mL (≈ 10 µM) | MIC [6]: 2 µg/mL (≈ 5.02 µM) | IC50 [10]: 1.1 nM | MIC [7]: 0.125 µg/mL (≈ 0.314 µM)

O=CN(O)C[C@@H](CC1CCCC1)C(=O)N1CCC[C@H]1C(=O)NC(=O)NCCc1ccncc1
IC50 [1]: 4.4 nM | MIC [2]: 2 µg/mL (≈ 4.35 µM) | IC50 [9]: 1.7 nM | MIC [3]: 8 µg/mL (≈ 17.4 µM) | MIC [5]: 2 µg/mL (≈ 4.35 µM) | MIC [6]: 1 µg/mL (≈ 2.18 µM) | IC50 [10]: 0.35 nM | MIC [7]: ≤ 0.06 µg/mL

COC(=O)NC(=O)[C@@H]1CCCN1C(=O)[C@H](CC1CCCC1)CN(O)C=O
IC50 [1]: 13 nM | MIC [2]: 0.125 µg/mL (≈ 0.338 µM) | IC50 [9]: 4.5 nM | MIC [3]: 4 µg/mL (≈ 10.8 µM) | MIC [5]: 1 µg/mL (≈ 2.71 µM) | MIC [6]: 1 µg/mL (≈ 2.71 µM) | IC50 [10]: 1.9 nM | MIC [7]: ≤ 0.06 µg/mL

CC(C)OC(=O)NC(=O)[C@@H]1CCCN1C(=O)[C@H](CC1CCCC1)CN(O)C=O
IC50 [1]: 4.7 nM | MIC [2]: 0.25 µg/mL (≈ 0.629 µM) | remaining at 2 h, 2000 ng/mL [8]: 49.6% | IC50 [9]: 2 nM | MIC [3]: 4 µg/mL (≈ 10.1 µM) | remaining at 2 h, 2000 ng/mL [4]: 0% | MIC [5]: 0.25 µg/mL (≈ 0.629 µM) | MIC [6]: 0.25 µg/mL (≈ 0.629 µM) | IC50 [10]: 0.48 nM | MIC [7]: ≤ 0.06 µg/mL
